Legend:
[1] = molecular target: T1, B1 bradykinin receptor (Homo sapiens, UniProt P46663); assay: Compound was tested for inhibition against human bradykinin B1 receptor using FLIPR assay
T1 sequence (P46663 whole entry): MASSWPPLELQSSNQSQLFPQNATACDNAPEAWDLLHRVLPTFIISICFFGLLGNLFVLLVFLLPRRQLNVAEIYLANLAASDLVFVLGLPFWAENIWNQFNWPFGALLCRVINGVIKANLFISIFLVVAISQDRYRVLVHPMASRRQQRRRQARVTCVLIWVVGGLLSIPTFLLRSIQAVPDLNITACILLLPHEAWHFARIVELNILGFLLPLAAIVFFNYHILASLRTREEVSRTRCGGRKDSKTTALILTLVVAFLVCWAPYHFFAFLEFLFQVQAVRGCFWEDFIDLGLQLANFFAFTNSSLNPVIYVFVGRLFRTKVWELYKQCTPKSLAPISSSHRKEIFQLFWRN

[2] = molecular target: T1, B1 bradykinin receptor; assay: Inhibition of human bradykinin B1 receptor
[3] = Half life after intravenous administration in rat; format: ADME, organism-based; details: in vivo
[4] = Oral bioavailability in rat; format: ADME, organism-based; details: in vivo
[5] = molecular target: T2, B1 bradykinin receptor (Rattus norvegicus, UniProt P97583); assay: Compound was tested for inhibition against rat Bradykinin receptor B1 using FLIPR assay
T2 sequence (P97583 whole entry): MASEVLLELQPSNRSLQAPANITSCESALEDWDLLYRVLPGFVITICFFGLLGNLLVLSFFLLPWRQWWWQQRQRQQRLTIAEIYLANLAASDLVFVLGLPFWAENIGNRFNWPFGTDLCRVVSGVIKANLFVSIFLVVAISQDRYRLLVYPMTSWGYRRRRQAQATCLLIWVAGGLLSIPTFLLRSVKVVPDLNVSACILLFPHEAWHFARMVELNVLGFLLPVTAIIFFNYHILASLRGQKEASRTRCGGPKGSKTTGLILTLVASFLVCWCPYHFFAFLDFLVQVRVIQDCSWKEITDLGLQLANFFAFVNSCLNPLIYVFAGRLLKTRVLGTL

[6] = molecular target: T2, B1 bradykinin receptor; assay: Compound was tested for inhibition against rat Bradykinin receptor B1
Procedure, shortened: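 Radioligand binding using the appropriate radioligand on CHO cells stably expressing rat bradykinin B1 receptor; Ki (nM) determined radiometrically; interassay variability about 10%.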

SMILES | Ki [2] | IC50 [1] | half-life [3] | bioavailability [4] | IC50 [5] | Ki [6]
CCCN1C(=O)C(NC(=O)Nc2ccc(N3CCC(N(C)C)CC3)cc2)N=C(C2CCCCC2)c2ccccc21 (configuration not stated) | 28 nM | 164 nM | – | – | – | –
CCCN1C(=O)C(NC(=O)Nc2ccc(N3CCC(c4ccncc4)CC3)cc2)N=C(CCc2ccccc2)c2ccccc21 (configuration not stated) | 55 nM | – | – | – | – | –
CCCN1C(=O)[C@H](NC(=O)Nc2ccc(N3CCC(N4CCCCC4)CC3)cc2)N=C(C2CCCCC2)c2ccccc21 | 5.73 nM | 24.7 nM | 3.2 h | 10% | 59 nM | 18.3 nM
CCCN1C(=O)C(NC(=O)Nc2ccc(N3CCN(c4cccnc4)CC3)cc2)N=C(C2CCCCC2)c2ccccc21 (configuration not stated) | 85 nM | – | – | – | – | –
CCCN1C(=O)[C@@H](NC(=O)Nc2ccc(N3CCC(N4CCCCC4)CC3)cc2)N=C(C2CCCCC2)c2ccccc21 | 1020 nM | 2200 nM | – | – | – | –
CCCN1C(=O)[C@H](NC(=O)Nc2ccc(N3CCC(N4CCCCC4)CC3)cc2)N=C(c2ccc(C)cc2)c2ccccc21 | 13.4 nM | 64.5 nM | 4.3 h | 32% | 27 nM | 17 nM
CCCN1C(=O)[C@H](NC(=O)Nc2ccc(N3CCN(c4ccncc4)CC3)cc2)N=C(CCc2ccccc2)c2ccccc21 | – | – | 2.7 h | 3.4% | 2.8 nM | 0.92 nM
CCCN1C(=O)[C@H](NC(=O)Nc2ccc(N3CCN(c4ccncc4)CC3)cc2)N=C(C2CCCCC2)c2ccccc21 | 1.33 nM | 8 nM | 2.3 h | 2.5% | 24.2 nM | –

The next lines start with results.

Ki [2] | SMILES | IC50 [1] | half-life [3] | bioavailability [4] | IC50 [5] | Ki [6]
> 10000 nM | CCCN1C(=O)C(NC(=O)Nc2ccc(N3CCCCC3)cc2)N=C(C2CCCCC2)c2ccccc21 (configuration not stated) | – | – | – | – | –
141 nM | O=C(CCCN1C(=O)CN=C(C2CCCCC2)c2ccccc21)Nc1ccc(N2CCC(N3CCCCC3)CC2)cc1 | – | – | – | – | –
97.5 nM | CCCN1C(=O)C(NC(=O)Nc2ccc(N3CCN(c4ccccn4)CC3)cc2)N=C(C2CCCCC2)c2ccccc21 (configuration not stated) | – | – | – | – | –
1.37 nM | CCCN1C(=O)[C@H](NC(=O)Nc2ccc(N3CCC(N4CCCCC4)CC3)cc2)N=C(CCc2ccccc2)c2ccccc21 | 4.83 nM | 2.4 h | 4.9% | 7.25 nM | 1.97 nM
> 10000 nM | CCCN1C(=O)C(NC(=O)Nc2ccc(N3CCN(c4ccccc4)CC3)cc2)N=C(C2CCCCC2)c2ccccc21 (configuration not stated) | – | – | – | – | –

Source: ChEMBL document CHEMBL1144876, “Benzodiazepines as potent and selective bradykinin B1 antagonists” (J Med Chem, 2003)
